In the library only some 2.2% were active in any assay of this set; here they are far more common.
dFosB activator: mouse delta FosB homodimer activation. AID 493131. activation, % at 25 µM. purified delta FosB, TAMRA-CDK5 oligo fluorescence polarization; percent of positive-control signal above neutral wells. P13346. actives 0.99% (n = 340,000);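 active = mean activation above about 17%, with every replicate also reaching it, limit read from the data, passing the limit was not always enough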
Target sequence (P13346 whole entry, looked up): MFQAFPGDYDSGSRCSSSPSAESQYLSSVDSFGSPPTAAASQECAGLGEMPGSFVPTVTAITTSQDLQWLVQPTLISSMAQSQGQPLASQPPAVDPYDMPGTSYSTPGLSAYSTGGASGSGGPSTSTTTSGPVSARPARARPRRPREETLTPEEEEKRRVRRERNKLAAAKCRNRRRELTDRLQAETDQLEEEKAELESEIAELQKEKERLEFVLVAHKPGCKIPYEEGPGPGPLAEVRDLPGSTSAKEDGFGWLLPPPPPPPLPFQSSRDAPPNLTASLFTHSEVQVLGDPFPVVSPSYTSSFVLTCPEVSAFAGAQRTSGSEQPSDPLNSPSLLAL
FGF22 binding: shifts melting point of recombinant human FGF22 | Q9HCT0 | recombinant FGF22 thermal shift, SYPRO orange fluorescence; percent of sucrose octasulfate shift, DMSO zero | activity (Tm shift, normalised), % at 9.99 µM | actives 1.5% (n = 340,000) | AID 651658;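 active = mean Tm shift, scaled 0 neutral to 100 positive control, at about 1.3% or above, every replicate too, limit read from the data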
Target sequence (Q9HCT0 whole entry, looked up): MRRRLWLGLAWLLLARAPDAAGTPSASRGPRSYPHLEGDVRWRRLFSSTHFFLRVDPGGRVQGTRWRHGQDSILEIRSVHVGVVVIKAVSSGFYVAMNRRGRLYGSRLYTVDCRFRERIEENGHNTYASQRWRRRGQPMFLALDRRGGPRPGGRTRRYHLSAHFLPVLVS
F508del corr: correctors of CFTR F508del function in bronchial epithelial cells. actives 0.36% (n = 350,000). AID 720511. activity (quench increase), % at 7.58 µM. CFBE cells, YFP halide quenching; stimulated with forskolin plus potentiator P3; % fluorescence drop versus neutral controls;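 active = mean added fluorescence quench of at least 8% versus neutral control, with both replicates also reaching 8%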;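 note: cells transiently co-express mutant CFTR-F508del with the halide-sensitive YFP; corrector assay measuring rescue of mutant channel to the surface after 24 h compound exposure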
S100A4 inh HTS: S100A4-myosin IIA interaction inhibition | S100A4/TAMRA-MyoIIA peptide fluorescence polarization | inhibition, % at 10.7 µM | actives 0.14% (n = 360,000) | AID 652163;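 active = mean inhibition of at least 70% across replicates, with every replicate also reaching that level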
Target sequence (P26447 whole entry, looked up): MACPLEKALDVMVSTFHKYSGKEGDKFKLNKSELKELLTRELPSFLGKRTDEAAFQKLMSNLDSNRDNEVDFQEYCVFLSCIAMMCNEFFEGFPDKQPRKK
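incubation = readout 5 min after mixing, signal stable up to 60 min | system = S100A4 monomer protein | buffer or medium = HEPES pH 7.2 with CaCl2, KCl, NaCl, DTT, Triton | benchmarks = neutral control DMSO, positive control TFP | also added = fluorescent myosin IIA peptide, 5 nM | compound dosing = one concentration per compound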
A number is an active result.

Results for CO[C@@H]1CN(C)C(=O)c2ccc(NS(=O)(=O)C3CCCCC3)cc2OC[C@@H](C)NC[C@@H]1C ?
FGF22 binding: inactive; F508del corr: inactive; S100A4 inh HTS: inactive

How did Cc1ccc(S(=O)(=O)N[C@@H]2C=C[C@H](CC(=O)N3CCN(c4ccccc4)CC3)O[C@@H]2CO)cc1 do in these assays?
FGF22 binding: inactive; F508del corr: inactive; S100A4 inh HTS: inactive

What do the screens show for `CCCNC(=O)C(Cc1ccc(OC)cc1)NC(=O)c1ccc(Cl)cc1` (configuration not stated)?
dFosB activator: inactive; FGF22 binding: inactive; F508del corr: inactive; S100A4 inh HTS: inactive

How did CCCNC(=O)[C@@H]1[C@@H](CO)[C@@H]2Cn3c(ccc(-c4ccccc4)c3=O)[C@@H]2N1C(=O)c1ccccc1F do in these assays?
FGF22 binding: inactive; F508del corr: inactive; S100A4 inh HTS: inactive

How did CN(C)S(=O)(=O)c1ccc(Cl)c(NC(=O)COC(=O)CN2C(=O)C3CCCCC3C2=O)c1 (configuration not stated) do in these assays?
dFosB activator: inactive; FGF22 binding: 43; F508del corr: inactive; S100A4 inh HTS: inactive

Results for COC(=O)c1ccc(/C=N/NC(=O)C(=O)NCc2ccccc2)cc1 ?
dFosB activator: inactive; FGF22 binding: 43.0; F508del corr: inactive; S100A4 inh HTS: inactive

Results for O=C(COC(=O)c1n[nH]c2ccccc12)Nc1ccccc1F ?
dFosB activator: inactive; FGF22 binding: inactive; F508del corr: inactive; S100A4 inh HTS: inactive

What do the screens show for `CCN(CC)C(=O)Cc1cn(C)c2ccccc12`?
dFosB activator: inactive; FGF22 binding: 43; F508del corr: inactive; S100A4 inh HTS: inactive

What do the screens show for `C[C@@H]1CCCCO[C@H](CN(C)CC2CCCCC2)[C@@H](C)CN([C@H](C)CO)C(=O)c2cc(NC(=O)C3CCCCC3)ccc2O1`?
FGF22 binding: inactive; F508del corr: inactive; S100A4 inh HTS: inactive

How did Cc1ccc(S(=O)(=O)N(C)C[C@@H]2Oc3ccc(NC(=O)Cc4ccccc4)cc3C(=O)N([C@@H](C)CO)C[C@@H]2C)cc1 do in these assays?
FGF22 binding: inactive; F508del corr: inactive; S100A4 inh HTS: inactive

How did Cn1c(N)c(C(=O)COC(=O)/C=C/c2ccc(Cl)cc2Cl)c(=O)n(C)c1=O do in these assays?
FGF22 binding: 44; F508del corr: inactive; S100A4 inh HTS: inactive

How did O=C(C[C@H]1CC[C@H](NS(=O)(=O)c2cccc(F)c2)[C@@H](CO)O1)NCc1ccc2c(c1)OCO2 do in these assays?
FGF22 binding: inactive; F508del corr: inactive; S100A4 inh HTS: 105.2

Results for CN1CCN(C(=O)c2ccc(CN(c3ccccc3)S(=O)(=O)c3ccccc3)cc2)CC1 ?
dFosB activator: inactive; FGF22 binding: inactive; F508del corr: 11.5; S100A4 inh HTS: inactive

What do the screens show for `Cc1ccc(S(=O)(=O)N(C)C[C@H]2Oc3ccc(NS(=O)(=O)c4ccccc4)cc3CC(=O)N([C@H](C)CO)C[C@H]2C)cc1`?
FGF22 binding: inactive; F508del corr: inactive; S100A4 inh HTS: inactive

What do the screens show for `C[C@@H]1CCCCO[C@H](CN(C)S(=O)(=O)c2cccs2)[C@@H](C)CN([C@H](C)CO)C(=O)c2cc(NS(=O)(=O)c3cccs3)ccc2O1`?
FGF22 binding: inactive; F508del corr: inactive; S100A4 inh HTS: inactive

Results for CCN(C)Cc1c(C(=O)N2CCc3ccccc3C2)nc2ccc(Cl)cn12 ?
dFosB activator: inactive; FGF22 binding: inactive; F508del corr: inactive; S100A4 inh HTS: inactive

Results for O=C(CCc1n[nH]c(=O)[nH]c1=O)Nc1cccc([N+](=O)[O-])c1 ?
dFosB activator: inactive; FGF22 binding: 44; F508del corr: inactive; S100A4 inh HTS: inactive

Results for O=C(CCCCCCCC(=O)c1ccccc1)c1ccccc1 ?
dFosB activator: inactive; FGF22 binding: 44; F508del corr: inactive; S100A4 inh HTS: inactive

How did CCN1CCN(CC(=O)N2N=C(c3cccs3)CC2c2ccc(OC)cc2)C(=O)C1=O (configuration not stated) do in these assays?
dFosB activator: inactive; FGF22 binding: 43; F508del corr: inactive; S100A4 inh HTS: inactive

How did CC1CCN(C(=O)COC(=O)c2cc3ccccc3oc2=O)CC1 do in these assays?
dFosB activator: inactive; FGF22 binding: 43.5; F508del corr: inactive; S100A4 inh HTS: inactive

How did C[C@H]1CN([C@@H](C)CO)C(=O)c2cc(NC(=O)Nc3ccc(F)cc3)ccc2O[C@H]1CN(C)C(=O)Nc1ccc2c(c1)OCO2 do in these assays?
FGF22 binding: inactive; F508del corr: inactive; S100A4 inh HTS: inactive

What do the screens show for `C[C@@H]1CN([C@H](C)CO)C(=O)c2cccc(NC(=O)C3CC3)c2O[C@H]1CN(C)C(=O)Nc1ccccc1`?
FGF22 binding: inactive; F508del corr: inactive; S100A4 inh HTS: inactive

What do the screens show for `CCC1(c2ccc(F)cc2)NC(=O)N(CC(=O)Nc2cc(S(=O)(=O)N(C)C)ccc2Cl)C1=O` (configuration not stated)?
dFosB activator: inactive; FGF22 binding: 44; F508del corr: inactive; S100A4 inh HTS: inactive

Results for Cc1cc[n+](CC(=O)c2ccc3c(c2)OCCO3)cc1 ?
dFosB activator: inactive; FGF22 binding: 44; F508del corr: inactive; S100A4 inh HTS: inactive

Results for Cc1ccc(-c2nnn(CC(=O)N(CC3CCCO3)C(C(=O)NC3CCCCC3)c3ccc(F)cc3)n2)o1 (configuration not stated) ?
dFosB activator: 25

What do the screens show for `COc1ccc(CN(C)C[C@@H]2Oc3ccc(NS(=O)(=O)c4ccc(F)cc4)cc3C(=O)N([C@H](C)CO)C[C@@H]2C)cc1`?
FGF22 binding: inactive; F508del corr: inactive; S100A4 inh HTS: inactive

How did O=C(Cn1nnc(-c2ccccc2F)n1)Nc1ccc2c(c1)OCCO2 do in these assays?
dFosB activator: inactive; FGF22 binding: inactive; F508del corr: inactive; S100A4 inh HTS: inactive

Results for CC(C)NCC(O)COc1ccc(Br)cc1 (configuration not stated) ?
dFosB activator: inactive; FGF22 binding: 43.6; F508del corr: inactive; S100A4 inh HTS: inactive

What do the screens show for `CCOc1cccc2sc(=NC(=O)c3ccco3)n(CC(=O)OC)c12`?
dFosB activator: inactive; FGF22 binding: inactive; F508del corr: inactive; S100A4 inh HTS: inactive

Results for N#CC(=C1Nc2ccccc2N1)S(=O)(=O)c1ccccc1 ?
dFosB activator: inactive; FGF22 binding: 43; F508del corr: inactive; S100A4 inh HTS: inactive

Results for C[C@@H]1CCCCO[C@@H](CN(C)S(=O)(=O)c2ccccc2)[C@@H](C)CN([C@H](C)CO)C(=O)c2cc(NC(=O)CCC(F)(F)F)ccc2O1 ?
FGF22 binding: 15; F508del corr: inactive; S100A4 inh HTS: inactive

Results for CCCNC(=O)N1C[C@@H](O)COC[C@@H]2O[C@@H](CC(=O)NCc3ccncn3)CC[C@H]21 ?
FGF22 binding: inactive; F508del corr: inactive; S100A4 inh HTS: inactive

What do the screens show for `NC(=O)CNc1n[nH]c(=S)[nH]c1=O`?
dFosB activator: inactive; FGF22 binding: 43.0; F508del corr: inactive; S100A4 inh HTS: inactive

What do the screens show for `Cc1nc(-c2ccccc2)sc1C(=O)O`?
dFosB activator: inactive; FGF22 binding: inactive; F508del corr: inactive; S100A4 inh HTS: inactive

What do the screens show for `COc1ccc(C(=O)N/C(=C\c2cn(C)c3ccccc23)C(=O)OCCN(C)C)cc1`?
dFosB activator: inactive; FGF22 binding: 27.9; F508del corr: inactive; S100A4 inh HTS: inactive

Results for C[C@H](CO)N1C[C@H](C)[C@H](CN(C)Cc2ccc(F)cc2)Oc2ncc(-c3ccc(F)cc3)cc2C1=O ?
F508del corr: inactive

How did O=C(CNC(=O)C1CC1)Nc1ccc(F)c(F)c1F do in these assays?
dFosB activator: inactive; FGF22 binding: 43; F508del corr: inactive; S100A4 inh HTS: inactive

What do the screens show for `CCOC(=O)c1cnc2nc(C)nn2c1N`?
dFosB activator: inactive; FGF22 binding: 43; F508del corr: inactive; S100A4 inh HTS: inactive

Source: PubChem
